Results taken from ChEMBL document CHEMBL1130118, “A novel radioiodination reagent for protein radiopharmaceuticals with L-lysine as a plasma-stable metabolizable linkage to liberate m-iodohippuric acid after lysosomal proteolysis” (J Med Chem, 1997).
Several values for one entry are separate records, joined by “and”; a condition that tells them apart may be missing. Equal values may be shown once.

Columns and labels:
Format in all cases: ADME, organism-based
Mus musculus [1] = test: The biodistribution time for [131 I ]L-HML-NGA radioactivity after concomitant administration of [131 I ]L-HML-NGA and [125 I ]MPH-NGA in mice. It is expressed as percent injected dose per liver. Ent after 1 hour; settings: in vivo
How it was run: (§1)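 Six-week-old male ddY mice were given one i.v. co-injection of a 131I/125I-labelled NGA pair, each diluted to 90 µg/mL protein in 0.1 M PBS pH 6.0 and mixed 1:1, giving 9 µg of each radioiodinated NGA per mouse. Groups of five were killed at 5, 15, 30 min, 1 h and 3 h. Organs were weighed and counted in a well counter. Values are % ID per organ, blood as % ID/g, mean (SD).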

Mus musculus [2] = test: The biodistribution time for [131 I ]L-HML-NGA radioactivity after concomitant administration of [131 I ]L-HML-NGA and [125 I ]D-HML-NGA in mice. It is expressed as percent injected dose per gram of blood tissue.; settings: in vivo; how it was run: as §1
Mus musculus [3] = test: The biodistribution time for [131 I ]L-HML-NGA radioactivity after concomitant administration of [[131 I ]L-HML-NGA and [125 I ]L-HML-IT-NGA in mice. It is expressed as percent injected dose per kidney.; settings: in vivo; how it was run: as §1
Mus musculus [4] = test: The biodistribution time for [131 I ]L-HML-NGA radioactivity after concomitant administration of [131 I ]L-HML-NGA and [125 I ]D-HML-NGA in mice. It is expressed as percent injected dose per neck.; settings: in vivo; how it was run: as §1
Mus musculus [5] = test: The biodistribution time for [131 I ]L-HML-NGA radioactivity after concomitant administration of [131 I ]L-HML-NGA and [125 I ]D-HML-NGA in mice. It is expressed as percent injected dose per stomach.; settings: in vivo; how it was run: as §1
Mus musculus [6] = test: The biodistribution time for [131 I ]L-HML-NGA radioactivity after concomitant administration of [131 I ]L-HML-NGA and [125 I ]L-HML-IT-NGA in mice. It is expressed as percent injected dose per gram of blood tissue.; settings: in vivo; how it was run: as §1
Mus musculus [7] = test: The biodistribution time for [131 I ]L-HML-NGA radioactivity after concomitant administration of [131 I ]L-HML-NGA and [125 I ]L-HML-IT-NGA in mice. It is expressed as percent injected dose per liver; settings: in vivo; how it was run: as §1
Mus musculus [8] = test: The biodistribution time for [131 I ]L-HML-NGA radioactivity after concomitant administration of [131 I ]L-HML-NGA and [125 I ]MIH-NGA in mice. It is expressed as percent injected dose per intestine.; settings: in vivo; how it was run: as §1
Mus musculus [9] = test: The biodistribution time for [131 I ]L-HML-NGA radioactivity after concomitant administration of [[131 I ]L-HML-NGA and [125 I ]MIH-NGA in mice. It is expressed as percent injected dose per kidney.; settings: in vivo; how it was run: as §1
Mus musculus [10] = test: The biodistribution time for [131 I ]L-HML-NGA radioactivity after concomitant administration of [[131 I ]L-HML-NGA and [125 I ]MPH-NGA in mice. It is expressed as percent injected dose per kidney.; settings: in vivo; how it was run: as §1
Mus musculus [11] = test: The biodistribution time for [131 I ]L-HML-NGA radioactivity after concomitant administration of [131 I ]L-HML-NGA and [125 I ]MPH-NGA in mice. It is expressed as percent injected dose per neck.; settings: in vivo; how it was run: as §1
Homo sapiens [12] = organism: Homo sapiens; test: The percent protein-bound radioactivity in NGAfractions following incubation of radioiodinated [131 I ]L-HML-NGA in human serum after 1 hour
How it was run: (§2)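 Conjugates were diluted to 0.5 mg/mL in 0.1 M PBS pH 6.0, and 20 µL was added to 230 µL of freshly prepared human serum. Samples were incubated at 37 °C and taken at 1, 3, 6 or 24 h. Protein-bound fraction (Rf 0) was separated from small metabolites (Rf 0.6-0.9) by paper chromatography in methanol-water 4:1. Protein-bound radioactivity was divided by the initial radiochemical purity. Values are mean (SD).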

Homo sapiens [13] = organism: Homo sapiens; test: The percent protein-bound radioactivity in NGAfractions following incubation of radioiodinated [131 I ]L-HML-NGA in human serum after 3 hours; settings: in vivo; how it was run: as §2
Mus musculus [14] = test: The biodistribution time for [131 I ]L-HML-NGA radioactivity after concomitant administration of [131 I ]L-HML-NGA and [125 I ]MIH-NGA in mice. It is expressed as percent injected dose per stomach.; settings: in vivo; how it was run: as §1
Mus musculus [15] = test: The biodistribution time for [131 I ]L-HML-NGA radioactivity after concomitant administration of [131 I ]L-HML-NGA and [125 I ]MPH-NGA in mice. It is expressed as percent injected dose per gram of blood tissue.; settings: in vivo; how it was run: as §1
Mus musculus [16] = test: The biodistribution time for [131 I ]L-HML-NGA radioactivity after concomitant administration of [131 I ]L-HML-NGA and [125 I ]MPH-NGA in mice. It is expressed as percent injected dose per intestine.; settings: in vivo; how it was run: as §1
Mus musculus [17] = test: The biodistribution time for [131 I ]L-HML-NGA radioactivity after concomitant administration of [[131 I ]L-HML-NGA and [125 I ]D-HML-NGA in mice. It is expressed as percent injected dose per kidney.; settings: in vivo; how it was run: as §1
Mus musculus [18] = test: Biodistribution time for compound radioactivity after concomitant administration of compound and [125 I ]MIH-NGA in mice was expressed as % injected dose per liver after 15 min; settings: in vivo, 0.25 h; how it was run: as §1
Mus musculus [19] = test: Biodistribution time for compound radioactivity after concomitant administration of compound and [125 I ]MIH-NGA in mice. It is expressed as % injected dose per liver. Values are mean(SD) of 5 animals for each experiment after 5 minutes; settings: in vivo; how it was run: as §1
[20] = Cumulative radioactivity exerted by [131 I ]L-HML-NGA in the feces at 24 hour postinjection of [131 I ]L-HML-NGA and [125 I ]D-HML-NGA.; settings: in vivo
How it was run: (§3)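 Mice received one i.v. co-injection of the dual-isotope NGA mixture, 9 µg of each radioiodinated protein, and were housed in metabolic cages for 24 h. Cumulative urine and feces were collected and counted. Values are % injected dose, mean (SD) of five animals, with a Student's paired t-test between the two co-administered conjugates.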

[21] = Cumulative radioactivity exerted by [131 I ]L-HML-NGA in the feces at 24 hour postinjection of [131 I ]L-HML-NGA and [125 I ]HML-IT-NGA.; settings: in vivo; how it was run: as §3
[22] = Cumulative radioactivity exerted by [131 I ]L-HML-NGA in the urine at 24 hour postinjection of [131 I ]L-HML-NGA and [125 I ]D-HML-NGA.; settings: in vivo; how it was run: as §3
[23] = Cumulative radioactivity exerted by [131 I ]L-HML-NGA in the urine at 24 hour postinjection of [131 I ]L-HML-NGA and [125 I ]HML-IT-NGA.; settings: in vivo; how it was run: as §3
[24] = Cumulative radioactivity exerted by [131 I ]L-HML-NGA in the urine at 24 hour postinjection of [131 I ]L-HML-NGA and [125 I ]MIH-NGA.; settings: in vivo; how it was run: as §3

- Radioactivity (Mus musculus [1]): 4.29%
- Radioactivity (Mus musculus [6]): 1.13% and 1.72% and 0.8% and 0.48%
- Radioactivity (Mus musculus [7]): 54.25%
- Radioactivity (Mus musculus [11]): 0.05% and 0.23% and 0.09% and 0.03%
- Radioactivity (Homo sapiens [12]): 99.78%
- Radioactivity (Homo sapiens [13]): 99.07%
- Radioactivity (Mus musculus [18]): 54.33%
- Radioactivity (Mus musculus [19]): 94.15%
- Radioactivity [20]: 4.4%
- Radioactivity [21]: 2.83%
- Radioactivity [22]: 80.78%
- Radioactivity [23]: 80.07%
- Radioactivity [24]: 87.32%
Structure (SMILES): N[C@@H](CS)C(=O)SC1CC(=O)N(CCCC[C@H](NC(=O)CNC(=O)c2cccc([131I])c2)C(=O)O)C1=O (some centres undefined)
- Radioactivity (Mus musculus [2]): 1.9% and 3.14% and 1.63% and 0.82% and 0.5%
- Radioactivity (Mus musculus [3]): 0.28% and 4.91% and 4.92% and 0.96% and 0.21%
- Radioactivity (Mus musculus [4]): 0.13% and 0.28% and 0.17% and 0.12% and 0.05%
- Radioactivity (Mus musculus [5]): 0.2% and 0.5% and 0.88% and 0.78% and 0.69%
- Radioactivity (Mus musculus [8]): 0.78% and 3.57% and 5.41% and 6.15% and 4.54%
- Radioactivity (Mus musculus [9]): 0.84% and 4.16% and 2.19% and 0.51% and 0.16%
- Radioactivity (Mus musculus [10]): 0.76% and 5.3% and 2.3% and 0.31% and 0.13%
- Radioactivity (Mus musculus [14]): 0.39% and 0.47% and 0.46% and 0.45% and 0.51%
- Radioactivity (Mus musculus [15]): 1.22% and 3.14% and 1.28% and 0.54% and 0.31%
- Radioactivity (Mus musculus [16]): 0.66% and 4.66% and 4.59% and 5.75% and 5.43%
- Radioactivity (Mus musculus [17]): 1.07% and 4.49% and 1.55% and 0.61% and 0.27%
